In one experiment the test system is A549. The experiment in a line: Growth inhibition of human A549 cells assessed as inhibition of cell proliferation after 24 hrs by MTT assay. The conditions noted are these: A549, 24 h. The experiment is classed as functional. An outline of the steps: (§1)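 Cells seeded at (1–5) × 10^3 per well and grown 12 h at 37 °C. Compounds added at increasing concentrations in medium with 10% FBS for 24 h. MTT dye then added, followed by 3–4 h at 37 °C. Medium discarded, formazan dissolved in DMSO and plate read. GI50 calculated relative to DMSO-treated control wells.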

The target of another experiment is Tubulin (Bos taurus, UniProt Q6B856+Q862F3). In words: Inhibition of bovine brain tubulin polymerization extent after 20 mins by turbidimetrically.
Tubulin, sequence (Q6B856 whole entry): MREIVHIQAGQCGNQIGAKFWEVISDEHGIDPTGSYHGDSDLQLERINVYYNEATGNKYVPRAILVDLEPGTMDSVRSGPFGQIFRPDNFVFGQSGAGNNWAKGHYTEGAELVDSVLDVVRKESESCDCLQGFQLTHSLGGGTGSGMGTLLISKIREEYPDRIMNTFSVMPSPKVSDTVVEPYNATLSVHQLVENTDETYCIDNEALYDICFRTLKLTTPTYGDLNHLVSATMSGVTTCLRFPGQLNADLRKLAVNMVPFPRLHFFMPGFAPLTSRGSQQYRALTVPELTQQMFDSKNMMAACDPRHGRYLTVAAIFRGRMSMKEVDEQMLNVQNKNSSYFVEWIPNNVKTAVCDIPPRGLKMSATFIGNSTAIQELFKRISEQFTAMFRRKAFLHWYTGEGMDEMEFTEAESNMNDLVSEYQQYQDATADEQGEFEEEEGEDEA
Tubulin, sequence (Q862F3 whole entry): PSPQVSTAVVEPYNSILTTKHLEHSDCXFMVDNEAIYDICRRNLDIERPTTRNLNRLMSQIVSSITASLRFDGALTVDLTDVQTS
The next experiment concerns the target Tubulin (Bos taurus) (UniProt Q6B856+Q862F3). The conditions noted are these: at 5 µM.
The subject of another experiment is HepG2. The experiment in a line: Growth inhibition of human HepG2 cells assessed as inhibition of cell proliferation after 24 hrs by MTT assay. Type of experiment: functional. The conditions noted are these: HepG2, 24 h. An outline of the steps:
as §1
In general terms: Formazan colour is commonly taken as a measure of viable cells.

The next experiment concerns MCF7. The experiment in a line: Growth inhibition of human MCF7 cells assessed as inhibition of cell proliferation after 24 hrs by MTT assay. Type of experiment: functional. The conditions noted are these: MCF7, 24 h. An outline of the steps: as §1

This note sets out measurements from ChEMBL document CHEMBL3588853, “Synthesis, biological evaluation, and molecular docking studies of novel 1-benzene acyl-2-(1-methylindol-3-yl)-benzimidazole derivatives as potential tubulin polymerization inhibitors” (Eur J Med Chem, 2015).

What is called GI50 is the concentration that inhibits growth by half. In general, IC50 refers to the concentration that gives 50% inhibition. Higher therefore signals weaker potency. The term inhibition denotes the drop in the measured response relative to a control, in per cent. Low readings indicate little suppression, high ones strong suppression.

For the compound `COc1cccc(C(=O)n2c(-c3cn(C)c4ccc(OC)cc34)nc3ccccc32)c1`, the GI50 in the experiment on A549 was 4.6 µM; in the experiment with HepG2, 11.7 µM; in the experiment with MCF7 it was 14.6 µM. At Tubulin, this compound registered an IC50 of 3.3 µM. Also, at Tubulin (Bos taurus), the inhibition is 84%.
For `COc1cccc(C(=O)n2c(-c3cn(C)c4ccccc34)nc3ccccc32)c1`, in that order: 10.2 µM, 13.6 µM, 15.7 µM, 4.4 µM and 81%.
Take `COc1cc(C(=O)n2c(-c3cn(C)c4ccc(Br)cc34)nc3ccccc32)cc(OC)c1OC`: the values for the GI50 in the experiment with A549, in the experiment on HepG2 and with MCF7 were 3 µM, 8.2 µM and 9.7 µM, respectively. Further, the IC50 against Tubulin stood at 2 µM. The compound also displayed an inhibition against Tubulin (Bos taurus) of 91%.
Consider `COc1ccc(/C=C\c2cc(OC)c(OC)c(OC)c2)cc1O` [COMBRETASTATIN A4], for which the GI50 was found to be 2.8 µM with A549, 7.4 µM with HepG2 and 9.4 µM in the experiment with MCF7. Moreover, the inhibition at Tubulin (Bos taurus) stood at 93%.
Consider `COc1ccc(C(=O)n2c(-c3cn(C)c4ccccc34)nc3ccccc32)cc1OC`, for which the GI50 in the experiment with A549 worked out at 3.1 µM; in the experiment with HepG2 it was 8.4 µM; in the experiment with MCF7, 10.2 µM. The IC50 against Tubulin was found to be 2.1 µM. At Tubulin (Bos taurus), this compound yielded an inhibition of 87%.
The matching figures for `Cn1cc(-c2nc3ccccc3n2C(=O)c2ccccc2)c2cc(Br)ccc21`: 23.1 µM, 48.1 µM, 50.3 µM, 25.3 µM and 60%.
The matching figures for `COc1ccc2c(c1)c(-c1nc3ccccc3n1C(=O)c1cccc(Br)c1)cn2C`: 24.8 µM, 51.3 µM, 52.7 µM, 29.2 µM and 57%.
The matching figures for `Cn1cc(-c2nc3ccccc3n2C(=O)c2ccccc2Br)c2cc(Br)ccc21`: 46.7 µM, 72.1 µM, 73.6 µM, 45.6 µM and 48%.
On to `COc1ccc2c(c1)c(-c1nc3ccccc3n1C(=O)c1ccccc1OC)cn2C`, for which the GI50 in the experiment with A549 stood at 11.9 µM; in the experiment with HepG2, 23.6 µM; in the experiment on MCF7 it was 23.9 µM. Further, on Tubulin, the IC50 came out at 8.4 µM. On Tubulin (Bos taurus), this compound had an inhibition of 73%.
The matching figures for `COc1ccc(C(=O)n2c(-c3cn(C)c4ccccc34)nc3ccccc32)cc1`: 10.4 µM, 15.2 µM, 16.3 µM, 4.6 µM and 80%.
The matching figures for `COc1cc(C(=O)n2c(-c3cn(C)c4ccccc34)nc3ccccc32)cc(OC)c1OC`: 2.6 µM, 4.3 µM, 5.4 µM, 1.6 µM and 95%.
`COc1ccc(C(=O)n2c(-c3cn(C)c4ccc(Br)cc34)nc3ccccc32)cc1OC`: the values for the GI50 with A549, in the experiment on HepG2 and in the experiment on MCF7 were 3.4 µM, 9.7 µM and 11.3 µM, respectively. At Tubulin, this compound registered an IC50 of 2.4 µM. The same compound registered an inhibition against Tubulin (Bos taurus) of 85%.
For `Cn1cc(-c2nc3ccccc3n2C(=O)c2ccccc2Br)c2ccccc21`, in that order: 43.2 µM, 68.2 µM, 70.1 µM, 42.9 µM and 50%.
The matching figures for `COc1ccc2c(c1)c(-c1nc3ccccc3n1C(=O)c1ccccc1Br)cn2C`: 29.5 µM, 54.2 µM, 55.8 µM, 32.3 µM and 55%.
Consider `Cn1cc(-c2nc3ccccc3n2C(=O)c2ccccc2)c2ccccc21`, for which the GI50 was 19.6 µM in the experiment on A549, 42.3 µM in the experiment on HepG2 and 43.7 µM in the experiment with MCF7. 23.8 µM corresponded to half-maximal inhibition against Tubulin (IC50). This compound gave an inhibition against Tubulin (Bos taurus) of 61%.
Regarding `COc1ccccc1C(=O)n1c(-c2cn(C)c3ccc(Br)cc23)nc2ccccc21`, the GI50 in the experiment with A549 was determined as 12.8 µM; with HepG2, 34.6 µM; in the experiment with MCF7, 36.2 µM. The compound also gave an IC50 on Tubulin of 17.3 µM. Besides, the inhibition on Tubulin (Bos taurus) amounted to 68%.
With `COc1cc2c(c(OC)c1OC)-c1ccc(OC)c(=O)cc1[C@@H](NC(C)=O)CC2` [COLCHICINE], the GI50 in the experiment with A549 was 4.4 µM; in the experiment with HepG2, 10.5 µM; with MCF7, 13.5 µM.
Consider `COc1ccc2c(c1)c(-c1nc3ccccc3n1C(=O)c1ccccc1)cn2C`, for which the GI50 in the experiment on A549 was determined as 16.7 µM; in the experiment with HepG2 it was 37.9 µM; in the experiment on MCF7, 38.4 µM. Also, the IC50 against Tubulin came to 19.6 µM. The same compound came in with an inhibition against Tubulin (Bos taurus) of 64%.
For `COc1cccc(C(=O)n2c(-c3cn(C)c4ccc(Br)cc34)nc3ccccc32)c1`, in that order: 10.8 µM, 17.8 µM, 18.2 µM, 5.7 µM and 78%.
For `COc1ccc(C(=O)n2c(-c3cn(C)c4ccc(Br)cc34)nc3ccccc32)cc1`, in that order: 11.3 µM, 18.9 µM, 19.2 µM, 6.3 µM and 75%.
The matching figures for `COc1ccc2c(c1)c(-c1nc3ccccc3n1C(=O)c1ccc(OC)c(OC)c1)cn2C`: 2.7 µM, 5.1 µM, 6.3 µM, 1.7 µM and 94%.
Regarding `Cn1cc(-c2nc3ccccc3n2C(=O)c2cccc(Br)c2)c2ccccc21`, the results for the GI50 in the experiment with A549, in the experiment on HepG2 and in the experiment on MCF7 were 34.2 µM, 61.4 µM and 63.4 µM, respectively. This compound had an IC50 on Tubulin of 35.2 µM. Moreover, the inhibition against Tubulin (Bos taurus) came to 52%.
For `Cn1cc(-c2nc3ccccc3n2C(=O)c2cccc(Br)c2)c2cc(Br)ccc21`, in that order: 38.5 µM, 67.3 µM, 68.2 µM, 39.7 µM and 51%.
Take `COc1ccc(C(=O)n2c(-c3cn(C)c4ccc(OC)cc34)nc3ccccc32)cc1`: the GI50 amounted to 4.9 µM in the experiment on A549, 12.8 µM in the experiment on HepG2 and 14.8 µM with MCF7. Moreover, on Tubulin, half-maximal inhibition (IC50) was put at 3.5 µM. In addition, on Tubulin (Bos taurus), the inhibition was 82%.
For `COc1ccccc1C(=O)n1c(-c2cn(C)c3ccccc23)nc2ccccc21`, in that order: 12.3 µM, 31.8 µM, 32.1 µM, 15.9 µM and 70%.
